{"source": "ChEMBL document CHEMBL1130158", "about": "“Alkyl-substituted amino acid amides and analogous di- and triamines: new non-peptide G protein activators” (J Med Chem, 1997)", "key": {"HL-60 [1]": {"test_system": "HL-60", "test": "Efficacy expressed as maximal stimulation of GTP hydrolysis in HL-60 membranes at a concentration 30 uM", "assay_type": "functional, Homo sapiens", "how_it_was_run": "(§1)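 HL-60 cells grown in suspension, differentiated toward neutrophil-like cells with dibutyryl-cAMP (0.2 mM) for 48 h; membranes prepared and steady-state GTP hydrolysis measured with [γ-32P]GTP over increasing compound concentrations. Triplicate determinations, at least three independent experiments. Efficacy = maximal stimulation above basal activity, at the concentration giving maximal stimulation; pEC50 = -log half-maximal concentration, means ± SD.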"}, "HL-60 [2]": {"test_system": "HL-60", "test": "-log of the half-maximal concentration for stimulation of GTPase in HL-60 membrane", "assay_type": "functional", "settings": "Homo sapiens", "how_it_was_run": "as §1"}, "HL-60 [3]": {"test_system": "HL-60", "test": "Efficacy expressed as maximal stimulation of GTP hydrolysis in HL-60 membranes at a concentration 10 uM", "assay_type": "functional, Homo sapiens", "how_it_was_run": "as §1"}, "[4]": {"target": "Histamine H1 receptor (Cavia porcellus) (UniProt P31389)", "sequence (P31389 whole entry)": "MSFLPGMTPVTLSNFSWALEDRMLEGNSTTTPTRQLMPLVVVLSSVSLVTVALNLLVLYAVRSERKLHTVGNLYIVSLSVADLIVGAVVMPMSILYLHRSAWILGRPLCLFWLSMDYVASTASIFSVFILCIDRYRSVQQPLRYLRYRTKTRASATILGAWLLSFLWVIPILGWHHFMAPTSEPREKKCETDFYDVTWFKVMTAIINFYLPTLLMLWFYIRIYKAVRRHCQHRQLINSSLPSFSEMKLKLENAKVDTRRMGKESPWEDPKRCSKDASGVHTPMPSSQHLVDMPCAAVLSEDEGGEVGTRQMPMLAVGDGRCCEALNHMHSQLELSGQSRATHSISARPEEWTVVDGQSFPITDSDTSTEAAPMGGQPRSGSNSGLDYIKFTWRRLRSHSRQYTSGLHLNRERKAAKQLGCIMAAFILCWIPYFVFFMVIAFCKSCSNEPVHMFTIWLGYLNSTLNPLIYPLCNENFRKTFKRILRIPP", "test": "Histamine activity against H1 receptor of guinea pig ileum", "assay_type": "tissue-based"}, "HL-60 [5]": {"test_system": "HL-60", "test": "Efficacy expressed as maximal stimulation of GTP hydrolysis in HL-60 membranes at a concentration 5 uM", "assay_type": "functional, Homo sapiens", "how_it_was_run": "as §1"}, "HL-60 [6]": {"test_system": "HL-60", "test": "Efficacy expressed as maximal stimulation of GTP hydrolysis in HL-60 membranes at a concentration 300 uM", "assay_type": "functional, Homo sapiens", "how_it_was_run": "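Steady-state GTP hydrolysis of the membranes was measured over increasing compound concentrations in triplicate, across at least three independent experiments. Efficacy is the maximal stimulation above basal activity, with the concentration giving that maximum reported.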"}, "HL-60 [7]": {"test_system": "HL-60", "test": "Efficacy expressed as maximal stimulation of GTP hydrolysis in HL-60 membranes at a concentration 20 uM", "assay_type": "functional, Homo sapiens", "how_it_was_run": "as §1"}, "HL-60 [8]": {"test_system": "HL-60", "test": "Efficacy expressed as maximal stimulation of GTP hydrolysis in HL-60 membranes at a concentration 3 uM", "assay_type": "functional, Homo sapiens", "how_it_was_run": "as §1"}, "HL-60 [9]": {"test_system": "HL-60", "test": "-log of the half-maximal concentration for stimulation of GTPase in HL-60 membrane (sensitive to PTX)", "assay_type": "functional", "settings": "Homo sapiens", "how_it_was_run": "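Differentiated HL-60 cells (dibutyryl-cAMP 0.2 mM, 48 h) incubated overnight with pertussis toxin (200 ng/mL) or left untreated; membranes prepared and steady-state [γ-32P]GTP hydrolysis measured across increasing concentrations. PTX sensitivity judged by comparing treated with control membranes. Triplicates; pEC50 = -log half-maximal concentration, mean ± SD.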"}, "HL-60 [10]": {"test_system": "HL-60", "test": "Efficacy expressed as maximal stimulation of GTP hydrolysis in HL-60 membranes at a concentration 2 uM", "assay_type": "functional, Homo sapiens", "how_it_was_run": "as §1"}, "HL-60 [11]": {"test_system": "HL-60", "test": "Efficacy expressed as maximal stimulation of GTP hydrolysis in HL-60 membranes at a concentration 7.5 uM", "assay_type": "functional, Homo sapiens", "how_it_was_run": "as §1"}, "[12]": {"target": "Histamine H1 receptor (Cavia porcellus) (UniProt P31389)", "test": "Histamine activity against Histamine H1 receptor of guinea pig ileum", "assay_type": "tissue-based"}, "[13]": {"target": "Histamine H3 receptor (Cavia porcellus) (UniProt Q9JI35)", "sequence (Q9JI35 whole entry)": "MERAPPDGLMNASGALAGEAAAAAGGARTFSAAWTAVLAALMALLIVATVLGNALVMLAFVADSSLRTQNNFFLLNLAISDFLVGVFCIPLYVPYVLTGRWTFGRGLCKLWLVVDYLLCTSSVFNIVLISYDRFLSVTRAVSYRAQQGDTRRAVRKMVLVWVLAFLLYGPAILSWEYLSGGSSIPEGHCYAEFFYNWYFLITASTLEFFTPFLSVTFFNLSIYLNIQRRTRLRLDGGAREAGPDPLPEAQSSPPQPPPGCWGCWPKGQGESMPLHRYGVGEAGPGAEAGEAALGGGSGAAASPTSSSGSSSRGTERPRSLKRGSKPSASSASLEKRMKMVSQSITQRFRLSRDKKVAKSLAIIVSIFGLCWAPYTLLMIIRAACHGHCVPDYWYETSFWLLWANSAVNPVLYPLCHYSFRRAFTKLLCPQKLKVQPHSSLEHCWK", "test": "Histamine activity against Histamine H3 receptor of guinea pig ileum", "assay_type": "tissue-based"}, "[14]": {"target": "Muscarinic acetylcholine receptor M3 (Cavia porcellus) (UniProt Q8VH26)", "sequence (Q8VH26 1-587)": "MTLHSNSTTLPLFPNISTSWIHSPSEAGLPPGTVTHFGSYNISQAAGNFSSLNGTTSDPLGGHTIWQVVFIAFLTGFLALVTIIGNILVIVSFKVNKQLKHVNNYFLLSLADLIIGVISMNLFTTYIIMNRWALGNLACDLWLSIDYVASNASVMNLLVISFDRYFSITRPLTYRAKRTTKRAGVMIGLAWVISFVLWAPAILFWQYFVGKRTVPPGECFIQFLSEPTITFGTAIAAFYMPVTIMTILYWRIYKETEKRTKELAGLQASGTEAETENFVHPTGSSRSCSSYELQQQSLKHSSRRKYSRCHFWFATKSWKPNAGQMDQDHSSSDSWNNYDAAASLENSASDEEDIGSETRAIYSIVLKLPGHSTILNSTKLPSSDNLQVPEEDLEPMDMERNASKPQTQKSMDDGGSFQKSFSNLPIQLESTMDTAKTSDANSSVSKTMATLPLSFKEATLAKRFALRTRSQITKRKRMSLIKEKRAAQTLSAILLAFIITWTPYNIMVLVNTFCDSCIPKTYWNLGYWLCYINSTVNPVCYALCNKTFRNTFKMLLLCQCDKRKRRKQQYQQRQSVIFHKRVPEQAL", "test": "Affinity towards Muscarinic acetylcholine receptor M3 in guinea pig ileum", "assay_type": "tissue-based"}, "[15]": {"target": "Histamine H2 receptor (Cavia porcellus) (UniProt P47747)", "sequence (P47747 whole entry)": "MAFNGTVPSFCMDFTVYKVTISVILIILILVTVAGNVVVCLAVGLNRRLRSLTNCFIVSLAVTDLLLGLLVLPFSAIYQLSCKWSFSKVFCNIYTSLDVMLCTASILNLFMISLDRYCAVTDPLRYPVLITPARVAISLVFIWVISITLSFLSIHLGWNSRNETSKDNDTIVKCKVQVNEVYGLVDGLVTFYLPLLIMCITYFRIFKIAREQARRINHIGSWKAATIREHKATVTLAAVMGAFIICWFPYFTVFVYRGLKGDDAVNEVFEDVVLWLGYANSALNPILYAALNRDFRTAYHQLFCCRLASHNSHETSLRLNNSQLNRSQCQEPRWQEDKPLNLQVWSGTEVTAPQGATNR", "test": "Histamine activity against Histamine H2 receptor of guinea pig atrium", "assay_type": "tissue-based", "settings": "Cardiac atrium"}, "HL-60 [16]": {"test_system": "HL-60", "test": "Efficacy expressed as maximal stimulation of GTP hydrolysis in HL-60 membranes at a concentration 0.75 uM", "assay_type": "functional, Homo sapiens", "how_it_was_run": "as §1"}}}
{"smiles": "CCCCCCCCCCCCNC(=O)[C@@H](N)CCC(N)=O", "values": [{"measurement": "Efficacy", "setting": "HL-60 [1]", "value": 110, "unit": "%"}, {"measurement": "EC50", "setting": "HL-60 [2]", "value": 7940, "unit": "nM"}]}
{"smiles": "CCCCCCCCCCCCNC(=O)C(N)CCCN", "note": "(stereo unspecified)", "values": [{"measurement": "Efficacy", "setting": "HL-60 [3]", "value": 117, "unit": "%"}, {"measurement": "EC50", "setting": "HL-60 [2]", "value": 2510, "unit": "nM"}, {"measurement": "-Log K", "setting": "[4]", "value": 5.3}]}
{"smiles": "CCCCCCCCCCCCNCCN", "values": [{"measurement": "Efficacy", "setting": "HL-60 [5]", "value": 92, "unit": "%"}, {"measurement": "EC50", "setting": "HL-60 [2]", "value": 1000, "unit": "nM"}]}
{"smiles": "CCCCCCCCCCCCNC(=O)[C@@H](N)CCC/N=C(\\N)N[N+](=O)[O-]", "values": [{"measurement": "Efficacy", "setting": "HL-60 [6]", "value": 156, "unit": "%"}]}
{"smiles": "CCCCCCCCCCCCNC(=O)C(N)CCN", "note": "(stereo unspecified)", "values": [{"measurement": "Efficacy", "setting": "HL-60 [3]", "value": 105, "unit": "%"}, {"measurement": "EC50", "setting": "HL-60 [2]", "value": 1260, "unit": "nM"}]}
{"smiles": "CCCCCCCCCCCCNC(=O)[C@@H](N)Cc1c[nH]cn1", "values": [{"measurement": "Efficacy", "setting": "HL-60 [7]", "value": 125, "unit": "%"}, {"measurement": "EC50", "setting": "HL-60 [2]", "value": 3160, "unit": "nM"}]}
{"smiles": "CCCCCCCCCCCCNC(=O)CN", "values": [{"measurement": "Efficacy", "setting": "HL-60 [7]", "value": 100, "unit": "%"}, {"measurement": "EC50", "setting": "HL-60 [2]", "value": 3980, "unit": "nM"}]}
{"smiles": "CCCCCCCCCCCCNCC(N)CCN", "note": "(stereo unspecified)", "values": [{"measurement": "EC50", "setting": "HL-60 [2]", "value": 631, "unit": "nM"}, {"measurement": "Efficacy", "setting": "HL-60 [8]", "value": 128, "unit": "%"}]}
{"smiles": "CCCCCCCCCCCCNC(=O)CNC(=O)CN", "values": [{"measurement": "Efficacy", "setting": "HL-60 [1]", "value": 120, "unit": "%"}, {"measurement": "EC50", "setting": "HL-60 [2]", "value": 5010, "unit": "nM"}]}
{"smiles": "CCCCCCCCCCCCNC(=O)C(N)CN", "note": "(stereo unspecified)", "values": [{"measurement": "Efficacy", "setting": "HL-60 [3]", "value": 131, "unit": "%"}, {"measurement": "EC50", "setting": "HL-60 [2]", "value": 2510, "unit": "nM"}]}
{"smiles": "CC[C@H](C)[C@H](N)C(=O)N[C@@H](CC(N)=O)C(=O)N[C@@H](CC(C)C)C(=O)N[C@@H](CCCCN)C(=O)N[C@@H](C)C(=O)N[C@@H](CC(C)C)C(=O)N[C@@H](C)C(=O)N[C@@H](C)C(=O)N[C@@H](CC(C)C)C(=O)N[C@@H](C)C(=O)N[C@@H](CCCCN)C(=O)N[C@@H](CCCCN)C(=O)N[C@H](C(=O)N[C@@H](CC(C)C)C(N)=O)[C@@H](C)CC", "values": [{"measurement": "Efficacy", "setting": "HL-60 [3]", "value": 100, "unit": "%"}, {"measurement": "EC50", "setting": "HL-60 [9]", "value": 3160, "unit": "nM"}]}
{"smiles": "CCCCCCCCCCCCCCCCNC(=O)[C@@H](N)CCCCN", "note": "[LYCETAMINE]", "values": [{"measurement": "Efficacy", "setting": "HL-60 [10]", "value": 90, "unit": "%"}, {"measurement": "EC50", "setting": "HL-60 [9]", "value": 501, "unit": "nM"}]}
{"smiles": "CCCCCCCCCCCCNC(=O)[C@@H](N)CCCN=C(N)N", "values": [{"measurement": "Efficacy", "setting": "HL-60 [11]", "value": 92, "unit": "%"}, {"measurement": "EC50", "setting": "HL-60 [2]", "value": 794, "unit": "nM"}]}
{"smiles": "CCCCCCCCCCCCNC(=O)[C@@H](N)CCCCN", "note": "[N-DODECYL LYSINE AMIDE]", "values": [{"measurement": "Efficacy", "setting": "HL-60 [5]", "value": 116, "unit": "%"}, {"measurement": "EC50", "setting": "HL-60 [9]", "value": 794, "unit": "nM"}]}
{"smiles": "CCCCCCCCCCCCNCC(N)CCCN", "note": "(stereo unspecified)", "values": [{"measurement": "-Log K", "setting": "[12]", "value": 5.4}, {"measurement": "-Log K", "setting": "[13]", "value": "< 6"}, {"measurement": "Efficacy", "setting": "HL-60 [5]", "value": 126, "unit": "%"}, {"measurement": "-Log K", "setting": "[14]", "value": 5.2}, {"measurement": "EC50", "setting": "HL-60 [2]", "value": 1000, "unit": "nM"}, {"measurement": "-Log K", "setting": "[15]", "value": 4.1}]}
{"smiles": "CCCCCCCCCCCCNCC(N)CCCCN", "note": "(stereo unspecified)", "values": [{"measurement": "Efficacy", "setting": "HL-60 [10]", "value": 120, "unit": "%"}, {"measurement": "EC50", "setting": "HL-60 [9]", "value": 501, "unit": "nM"}]}
{"smiles": "CCCCCCCCCCCCCCCCNCC(N)CCCCN", "note": "(stereo unspecified)", "values": [{"measurement": "EC50", "setting": "HL-60 [9]", "value": 251, "unit": "nM"}, {"measurement": "Efficacy", "setting": "HL-60 [16]", "value": 84, "unit": "%"}]}
{"smiles": "CCCCCCCCCCCCNC(=O)[C@H](N)CCCCN", "values": [{"measurement": "Efficacy", "setting": "HL-60 [5]", "value": 108, "unit": "%"}, {"measurement": "EC50", "setting": "HL-60 [9]", "value": 794, "unit": "nM"}]}
{"smiles": "CCCCCCCCCCCCNCCN=C(N)N", "values": [{"measurement": "Efficacy", "setting": "HL-60 [11]", "value": 128, "unit": "%"}, {"measurement": "EC50", "setting": "HL-60 [2]", "value": 1000, "unit": "nM"}]}
{"smiles": "CCCCCCCCCCCCCCNCC(N)CCCCN", "note": "(stereo unspecified)", "values": [{"measurement": "EC50", "setting": "HL-60 [9]", "value": 251, "unit": "nM"}, {"measurement": "Efficacy", "setting": "HL-60 [16]", "value": 117, "unit": "%"}]}
{"smiles": "CCCCCCCCCCCCCCNC(=O)[C@@H](N)CCCCN", "values": [{"measurement": "EC50", "setting": "HL-60 [9]", "value": 501, "unit": "nM"}, {"measurement": "Efficacy", "setting": "HL-60 [8]", "value": 100, "unit": "%"}]}
